Activity calls are given as the source filed them. The rule behind the calls is not given here.
Legend:
[1] = […] of Fe-dependent reactive oxygen species formation after 90 mins by H2DCF-DA-based fluorescence assay; assay type: physicochemical; settings: 1.5 h
Outline: (§1)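 H2DCF (20 µM) oxidation to DCF driven by 10 µM FeCl3, 10 µM NTA, 1 mM H2O2 and 1 mM ascorbate in PBS pH 7.4. Compound tested over a concentration range alongside trolox. Control wells hold Fe, NTA, H2O2 and ascorbate only. DCF read at ex 485/em 535 nm.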

ARPE-19 [2] = assay: Cytoprotective activity in human ARPE19 cells assessed as reduction of UVA radiation-mediated cell death at 5 to 100 uM preincubated for 2 hrs followed by 40 mins UVA irradiation measured after 5 hrs by LDH release assay; assay type: functional, cell-based
Outline: (§2)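 ARPE-19 retinal pigment epithelial cells pre-treated 2 h with compound (5–100 µM range tested), then exposed to UVA for 40 min at 600 kJ/m2. Cell death read 5 h after irradiation; triplicate wells per treatment, normalized to cells treated with 2% Triton X-100.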

[3] = Cytotoxicity against human ARPE19 cells assessed as cell viability up to 100 uM after 24 hrs by Cell Titer Blue assay; assay type: cell-based; settings: arpe-19, 24 h
Outline: (§3)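 ARPE-19 cells incubated with compound for 24 h or extended to 72 h, doses up to 100 µM, then assessed for cytotoxicity.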

[4] = Photoconversion of the compound in PBS buffer assessed as time required to show HAPI peak at 50 uM irradiated with UVA for 75 secs by LC-MS analysis; assay type: physicochemical; settings: 75 s
Outline: (§4)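 Prochelator solutions analysed by LC-MS before and after UVA irradiation. New peaks identified by matching elution times and mass spectra to authentic umbelliferone and HAPI.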

[5] = Photoconversion of the compound in PBS buffer assessed as time required to show umbelliferone peak at 50 uM irradiated with UVA for 75 secs by LC-MS analysis; assay type: physicochemical; settings: 75 s; outline: as §4
[6] = Metal chelating activity assessed as formation of compound-Fe3+ complex by measuring free calcein level at 10 uM irradiated with UVA for 15 secs measured after 1 hr by fluorescence-based microplate assay; assay type: physicochemical
Outline: (§5)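 Calcein competition in PBS: 2 µM calcein with 2 µM (NH4)2Fe(SO4)2, forming Fe3+(calcein) in situ. Compound added at 10 µM, with or without 15 s photolysis in a photoreactor (λmax 350 nm). Calcein emission recorded 1 h after photolysis; triplicate, SD.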

[7] = Metal chelating activity assessed as formation of compound-Fe3+ complex by measuring free calcein level at 10 uM after 1 hr by fluorescence-based microplate assay in absence of UVA irradiation; assay type: physicochemical; outline: as §5
[8] = Inhibition of Fe-dependent reactive oxygen species formation at 10 to 100 uM after 1 hr by H2DCF-DA-based fluorescence assay in absence of UVA irradiation; assay type: functional
Outline: (§6)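 H2DCF (20 µM) in PBS pH 7.4 with 10 µM FeCl3, 10 µM NTA, 1 mM ascorbic acid and 1 mM H2O2. Wells dosed with chelator or prochelator, the latter either irradiated (+) or not irradiated (−) with UVA. DCF fluorescence read at ex 485/em 535 nm. Background from wells with only H2DCF and buffer subtracted.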

[9] = Inhibition of Fe-dependent reactive oxygen species formation at 200 uM after 1 hr by H2DCF-DA-based fluorescence assay in absence of UVA irradiation; assay type: functional; outline: as §6
[10] = Inhibition of Fe-dependent reactive oxygen species formation at 10 to 200 uM irradiated with UVA for 15 secs measured after 1 hr by H2DCF-DA-based fluorescence assay; assay type: functional; outline: as §6
ARPE-19 [11] = assay: Cytoprotective activity in human ARPE19 cells assessed as reduction of UVA radiation-mediated cell death at < 50 uM preincubated for 2 hrs followed by 40 mins UVA irradiation measured after 5 hrs by LDH release assay; assay type: functional, cell-based; outline: as §2
ARPE-19 [12] = assay: Cytoprotective activity in human ARPE19 cells assessed as reduction of UVA radiation-mediated cell death at 75 to 100 uM preincubated for 2 hrs followed by 40 mins UVA irradiation measured after 5 hrs by LDH release assay; assay type: functional, cell-based; outline: as §2
[13] = Cytotoxicity against human ARPE19 cells assessed as cell viability at 75 to 100 uM after 72 hrs by Cell Titer Blue assay; assay type: cell-based; settings: arpe-19, 72 h; outline: as §3
[14] = Cytotoxicity against human ARPE19 cells assessed as cell viability at <25 uM after 72 hrs by Cell Titer Blue assay; assay type: cell-based; settings: arpe-19, 72 h; outline: as §3
[15] = Inhibition of Fe-dependent reactive oxygen species formation at 10 to 5000 uM after 90 mins by H2DCF-DA-based fluorescence assay; assay type: functional; outline: as §1
[16] = Inhibition of Fe-dependent reactive oxygen species formation after 1 hr by H2DCF-DA-based fluorescence assay; assay type: functional; outline: as §6

| Activity [1] | Time [4] [min] | Time [5] [min] | Activity [6] | Activity [7] | SMILES | Activity (ARPE-19 [2]) | Activity [3] | inhibition [8] | inhibition [9] | inhibition [10] | Activity (ARPE-19 [11]) | Activity (ARPE-19 [12]) | Activity [13] | Activity [14] | inhibition [15] | inhibition [16] |
| --- | --- | --- | --- | --- | --- | --- | --- | --- | --- | --- | --- | --- | --- | --- | --- | --- |
| Dose-dependent effect |  |  |  |  | O=c1ccc2ccc(O)cc2o1 [UMBELLIFERONE] | inactive | Non-toxic |  |  |  |  |  |  |  |  |  |
|  | 11.7 | 8.3 | Active | Not Active | C/C(=N\NC(=O)c1ccncc1)c1ccccc1OC(=O)/C=C/c1ccc(O)cc1O |  | Non-toxic | inactive | Active | Active | Active | inactive | Toxic | Non-toxic |  |  |
|  |  |  |  |  | Cc1c(C)c2c(c(C)c1O)CCC(C)(C(=O)O)O2 (stereo not drawn) |  |  |  |  |  |  |  |  |  | Active |  |
|  |  |  | Active | Active | C/C(=N\NC(=O)c1ccncc1)c1ccccc1O | Active | Non-toxic |  |  |  |  |  | Toxic | Non-toxic |  | Dose-dependent effect |

— ChEMBL document CHEMBL3627708, “A multifunctional, light-activated prochelator inhibits UVA-induced oxidative stress” (Bioorg Med Chem Lett, 2015)
